Key:
[1] = Veliparib plasma pharmacokinetics; format: in vivo, human
patients = settings: with topotecan 0.6 mg on days 1-5; profound myelosuppression; cited from earlier work
[2] = Reported veliparib half-life; format: in vivo, human; settings: for a 6.1 h half-life
[3] = system: advanced solid malignancies; assay: Tumor response by RECIST 1.0, veliparib with carboplatin and paclitaxel; format: in vivo, human
Method in brief: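 Tumor response followed RECIST 1.0 on CT or MRI. Scans were done every 2 cycles; for the first 46 subjects, the first scan was after cycle 3 and then every 2 cycles. Oral veliparib was given twice daily on days 1–7, with IV carboplatin/paclitaxel, in 21-day cycles, up to 6 cycles recommended.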

[4] = patients, oral veliparib 10-120 mg BID
[5] = Adenoid cystic of lung, 1 evaluable, with carboplatin and paclitaxel
[6] = Adrenalcortical carcinoma, 1 evaluable, with carboplatin and paclitaxel
[7] = All Patients, 67 evaluable, with carboplatin and paclitaxel
[8] = Ampulla of Vater, 1 evaluable, with carboplatin and paclitaxel
[9] = Bladder, 6 evaluable, with carboplatin and paclitaxel
[10] = Breast, 13 evaluable, with carboplatin and paclitaxel
[11] = Carcinoma of unknown origin, 3 evaluable, with carboplatin and paclitaxel
[12] = Cervix, 1 evaluable, with carboplatin and paclitaxel
[13] = Cholangiocarcinoma, 2 evaluable, with carboplatin and paclitaxel
[14] = Esophageal, 2 evaluable, with carboplatin and paclitaxel
[15] = Head & Neck, 8 evaluable, with carboplatin and paclitaxel
[16] = Level 1: veliparib 10 mg BID, carboplatin AUC 6, paclitaxel 150 mg/m^2, 5 evaluable
[17] = Level 4: veliparib 40 mg BID, carboplatin AUC 6, paclitaxel 175 mg/m^2, 3 evaluable
[18] = Level 5: veliparib 40 mg BID, carboplatin AUC 6, paclitaxel 200 mg/m^2, 12 evaluable
[19] = Level 7B: veliparib 100 mg BID, carboplatin AUC 6, paclitaxel 200 mg/m^2, 14 evaluable
[20] = Level 8: veliparib 120 mg BID, carboplatin AUC 6, paclitaxel 200 mg/m^2, 8 evaluable
[21] = Lung, 16 evaluable, with carboplatin and paclitaxel
[22] = Melanoma, 9 evaluable, with carboplatin and paclitaxel
[23] = Myxoid chondrosarcoma, 1 evaluable, with carboplatin and paclitaxel
[24] = Prostate, 1 evaluable, with carboplatin and paclitaxel
[25] = Stomach, 1 evaluable, with carboplatin and paclitaxel
[26] = Uterine, 1 evaluable, with carboplatin and paclitaxel

Structure (SMILES): C[C@]1(c2nc3c(C(N)=O)cccc3[nH]2)CCCN1 [veliparib]
- AUC on day 3 in the presence of carboplatin and paclitaxel (AUC0-12) vs day 1 veliparib alone (AUC0-inf) ([1]; P=0.049 by exact Wilcoxon): barely significantly lower than expected
- Cmax in the absence vs presence of carboplatin and paclitaxel ([1]; day 1 vs day 3): similar
- expected accumulation ratio by day 3 based on observed half-life ([1]; for a 5.1 h half-life, not observed for Cmax nor AUC): 1.20
- half-life ([1]; human, plasma, po): 5.1 h
- apparent clearance [1, 4]: 27.5 L/h
- exposure versus dose [1, 4]: increase linearly with dose
- MTD, veliparib dose (patients): 10 mg bid
- expected accumulation ratio by day 3 based on reported half-life [2]: 1.34
- CR [3, 5]: 0
- ORR [3, 5]: 0/1 (0%)
- PD [3, 5]: 0
- PR [3, 5]: 0
- CR [3, 6]: 0
- ORR [3, 6]: 0/1 (0%)
- PD [3, 6]: 1
- PR [3, 6]: 0
- CR [3, 7]: 5
- ORR [3, 7]: 27/67 (40%)
- PD [3, 7]: 8
- CR [3, 8]: 0
- ORR [3, 8]: 0/1 (0%)
- PD [3, 8]: 0
- PR [3, 8]: 0
- CR [3, 9]: 1
- ORR [3, 9]: 3/6 (50%)
- PD [3, 9]: 1
- PR [3, 9]: 2
- CR [3, 10]: 3
- ORR [3, 10]: 9/13 (69%)
- PD [3, 10]: 2
- PR [3, 10]: 6
- CR [3, 11]: 0
- ORR [3, 11]: 1/3 (33%)
- PD [3, 11]: 0
- PR [3, 11]: 1
- CR [3, 12]: 0
- ORR [3, 12]: 0/1 (0%)
- PD [3, 12]: 1
- PR [3, 12]: 0
- CR [3, 13]: 0
- ORR [3, 13]: 0/2 (0%)
- PD [3, 13]: 0
- PR [3, 13]: 0
- CR [3, 14]: 0
- ORR [3, 14]: 0/2 (0%)
- PD [3, 14]: 0
- PR [3, 14]: 0
- CR [3, 15]: 0
- ORR [3, 15]: 3/8 (38%)
- PD [3, 15]: 0
- PR [3, 15]: 3
- CR [3, 16]: 0
- ORR [3, 16]: 2/5 (40%)
- PD [3, 16]: 1
- PR [3, 16]: 2
- CR [3, 17]: 0
- ORR [3, 17]: 1/3 (33%)
- PD [3, 17]: 0
- PR [3, 17]: 1
- CR [3, 18]: 2
- ORR [3, 18]: 6/12 (50%)
- PD [3, 18]: 1
- PR [3, 18]: 4
- CR [3, 19]: 0
- ORR [3, 19]: 3/14 (21%)
- PD [3, 19]: 3
- PR [3, 19]: 3
- CR [3, 20]: 0
- ORR [3, 20]: 4/8 (50%)
- PD [3, 20]: 1
- PR [3, 20]: 4
- CR [3, 21]: 1
- ORR [3, 21]: 7/16 (44%)
- PD [3, 21]: 2
- PR [3, 21]: 6
- CR [3, 22]: 0
- ORR [3, 22]: 1/9 (11%)
- PD [3, 22]: 1
- PR [3, 22]: 1
- CR [3, 23]: 0
- ORR [3, 23]: 0/1 (0%)
- PD [3, 23]: 0
- PR [3, 23]: 0
- CR [3, 24]: 0
- ORR [3, 24]: 1/1 (100%)
- PD [3, 24]: 0
- PR [3, 24]: 1
- CR [3, 25]: 0
- ORR [3, 25]: 1/1 (100%)
- PD [3, 25]: 0
- PR [3, 25]: 1
- CR [3, 26]: 0
- ORR [3, 26]: 1/1 (100%)
- PD [3, 26]: 0
- PR [3, 26]: 1

Source: publication PMC7825275 (Cancer chemotherapy and pharmacology, 2019)
